Reference: ChEMBL document CHEMBL3621143, “Discovery of BMS-641988, a Novel Androgen Receptor Antagonist for the Treatment of Prostate Cancer” (ACS Med Chem Lett, 2015)
Active and inactive are the calls of the source. The rule behind the calls is not given here.

Experiments:
[1] = Clearance in rat at 5 mg/kg, iv and 10 mg/kg, po; format: ADME, organism-based; conditions: in vivo
Procedure, shortened: (§1)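 Single IV and oral doses in mouse and rat (IV 5, PO 10 mg/kg) and dog (IV 1, PO 2 mg/kg). Half-life, clearance, AUC0-∞ (µM*h) and %F derived from the plasma profiles.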

[2] = Plasma concentration in immature Sprague-Dawley rat prostate weight model at 1 mg/kg, po qd administered for 4 days measured 2 hrs post last dose on day 4; format: ADME, organism-based
Procedure, shortened: (§2)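 Immature rat prostate weight model, oral dosing once daily at 1 or 10 mg/kg for 4 days. Plasma drug concentration (µM) measured 2 hours post-dose on day 4, n=3.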

[3] = Oral bioavailability in rat at 10 mg/kg; format: ADME, organism-based; conditions: in vivo; procedure, shortened: as §1
[4] = Half life in mouse at 5 mg/kg, iv and 10 mg/kg, po; format: ADME, organism-based; conditions: in vivo; procedure, shortened: as §1
[5] = Plasma concentration in immature Sprague-Dawley rat prostate weight model at 10 mg/kg, po qd administered for 4 days measured 2 hrs post last dose on day 4; format: ADME, organism-based; procedure, shortened: as §2
[6] = target: T1, Nuclear receptor subfamily 1 group I member 2 (Homo sapiens, UniProt O75469); assay: Transactivation of human PXR; format: ADME
T1 sequence (O75469 whole entry): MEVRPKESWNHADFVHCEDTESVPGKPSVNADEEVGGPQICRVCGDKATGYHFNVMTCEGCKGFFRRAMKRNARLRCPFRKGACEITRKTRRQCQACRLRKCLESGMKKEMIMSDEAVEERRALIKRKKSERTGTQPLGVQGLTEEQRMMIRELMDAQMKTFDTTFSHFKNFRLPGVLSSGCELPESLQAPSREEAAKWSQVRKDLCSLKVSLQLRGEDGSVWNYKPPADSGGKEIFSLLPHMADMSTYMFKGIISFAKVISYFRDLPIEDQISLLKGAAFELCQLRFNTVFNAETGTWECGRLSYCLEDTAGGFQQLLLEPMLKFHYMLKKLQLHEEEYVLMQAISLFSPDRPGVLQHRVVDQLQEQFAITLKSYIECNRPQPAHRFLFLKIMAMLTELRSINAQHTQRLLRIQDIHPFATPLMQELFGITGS

[7] = AUC (0 to infinity) in mouse at 5 mg/kg, iv; format: ADME, organism-based; set-up: dose 5 mg/kg, time infinity, route intravenous; conditions: in vivo; procedure, shortened: as §1
Cytochrome P450 2D6 = Cytochrome P450 2D6 (Homo sapiens, UniProt P10635); assay: Inhibition of human CYP2D6; format: ADME
Cytochrome P450 2D6, sequence (P10635 whole entry): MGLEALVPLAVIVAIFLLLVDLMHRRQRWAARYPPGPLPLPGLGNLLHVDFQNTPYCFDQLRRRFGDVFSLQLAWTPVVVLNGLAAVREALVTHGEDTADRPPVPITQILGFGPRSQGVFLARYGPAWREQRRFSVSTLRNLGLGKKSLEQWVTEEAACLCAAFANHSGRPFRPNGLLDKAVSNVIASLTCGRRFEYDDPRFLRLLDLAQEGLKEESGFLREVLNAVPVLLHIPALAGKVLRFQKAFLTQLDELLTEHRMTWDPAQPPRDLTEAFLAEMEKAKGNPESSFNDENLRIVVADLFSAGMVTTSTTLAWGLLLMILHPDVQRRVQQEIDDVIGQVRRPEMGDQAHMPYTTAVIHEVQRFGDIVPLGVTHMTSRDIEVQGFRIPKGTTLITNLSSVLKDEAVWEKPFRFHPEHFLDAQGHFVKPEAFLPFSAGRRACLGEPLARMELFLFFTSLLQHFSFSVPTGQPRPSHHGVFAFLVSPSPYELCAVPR

[8] = Fraction unbound in dog plasma by equilibrium dialysis method; format: ADME, cell-free, Canis lupus familiaris
Procedure, shortened: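 Plasma protein binding measured by equilibrium dialysis in mouse, rat, dog and human plasma, reported as % free.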

Cytochrome P450 2C9 = Cytochrome P450 2C9 (Homo sapiens, UniProt P11712); assay: Inhibition of human CYP2C9; format: ADME
Cytochrome P450 2C9, sequence (P11712 whole entry): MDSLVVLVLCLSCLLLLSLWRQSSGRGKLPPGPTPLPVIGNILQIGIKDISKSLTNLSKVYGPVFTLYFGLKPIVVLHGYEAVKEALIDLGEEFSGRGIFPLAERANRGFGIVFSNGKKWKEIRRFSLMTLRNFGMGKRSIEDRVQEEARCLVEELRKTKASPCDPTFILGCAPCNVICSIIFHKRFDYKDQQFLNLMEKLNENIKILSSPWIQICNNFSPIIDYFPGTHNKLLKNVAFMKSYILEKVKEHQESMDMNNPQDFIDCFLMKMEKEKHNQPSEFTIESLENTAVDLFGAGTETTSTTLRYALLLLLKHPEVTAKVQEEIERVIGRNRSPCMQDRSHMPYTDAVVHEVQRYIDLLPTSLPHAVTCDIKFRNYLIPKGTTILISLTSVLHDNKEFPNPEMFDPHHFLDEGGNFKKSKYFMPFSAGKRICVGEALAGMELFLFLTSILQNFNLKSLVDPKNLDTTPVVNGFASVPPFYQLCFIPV

[9] = Oral bioavailability in mouse at 10 mg/kg; format: ADME, organism-based; conditions: in vivo; procedure, shortened: as §1
CWR22 = assay: Antitumor activity against bicalutamide-resistant human CWR22 cells in Balb/c athymic (nu/nu) mouse CWR22-BMSLD1 prostate cancer xenograft model assessed as tumor growth inhibition at 90 mg/kg, po qd administered for 45 days measured for 10 days during compound dosing; format: functional, organism-based
Procedure, shortened: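 CWR22-BMSLD1 human prostate cancer xenograft. Oral once-daily dosing at 90 mg/kg for 45 days, or at 150 mg/kg for 35 days, with a vehicle group. Median tumor volume (mm3) tracked against days post implant.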

[10] = Clearance in mouse at 5 mg/kg, iv and 10 mg/kg, po; format: ADME, organism-based; conditions: in vivo; procedure, shortened: as §1
Cytochrome P450 2C8 = target: T2, Cytochrome P450 2C8 (Homo sapiens, UniProt P10632); assay: Inhibition of human CYP2C8; format: ADME
T2 sequence (P10632 whole entry): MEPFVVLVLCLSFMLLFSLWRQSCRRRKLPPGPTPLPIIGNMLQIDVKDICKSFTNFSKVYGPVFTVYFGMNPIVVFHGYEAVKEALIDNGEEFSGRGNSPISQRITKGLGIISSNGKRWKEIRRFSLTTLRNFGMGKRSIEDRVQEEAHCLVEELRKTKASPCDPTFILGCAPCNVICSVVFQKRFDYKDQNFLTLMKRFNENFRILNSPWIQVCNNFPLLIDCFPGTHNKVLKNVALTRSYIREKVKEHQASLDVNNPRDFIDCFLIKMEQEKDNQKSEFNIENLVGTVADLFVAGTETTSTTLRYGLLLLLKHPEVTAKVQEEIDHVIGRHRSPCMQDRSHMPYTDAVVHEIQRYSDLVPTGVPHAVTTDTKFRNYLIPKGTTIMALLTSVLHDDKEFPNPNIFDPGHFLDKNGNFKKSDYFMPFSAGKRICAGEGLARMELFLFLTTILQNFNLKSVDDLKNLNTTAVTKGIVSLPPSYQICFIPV

[11] = AUC (0 to infinity) in dog at 1 mg/kg, iv; format: ADME, organism-based, Canis lupus familiaris; set-up: dose 1 mg/kg, route intravenous, time infinity; conditions: in vivo; procedure, shortened: as §1
[12] = AUC (0 to infinity) in rat at 10 mg/kg, po; format: ADME, organism-based; set-up: dose 10 mg/kg, route oral, time infinity; conditions: in vivo; procedure, shortened: as §1
Hepatocyte = assay: Drug metabolism in human hepatocytes assessed per 10^6 cells; format: ADME, cell-based
Procedure, shortened: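 Metabolic rate in mouse, rat, dog, monkey and human hepatocyte incubations, expressed as pmol/min/10^6 cells.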

[13] = Oral bioavailability in dog at 2 mg/kg; format: ADME, organism-based, Canis lupus familiaris; conditions: in vivo; procedure, shortened: as §1
Androgen receptor = target: T3, Androgen receptor (Homo sapiens, UniProt P10275); assay: Displacement of [3H]-DHT from androgen receptor in human MDA-MB-453 cells after 90 mins by TopCount analysis; format: cell-based
T3 sequence (P10275 whole entry): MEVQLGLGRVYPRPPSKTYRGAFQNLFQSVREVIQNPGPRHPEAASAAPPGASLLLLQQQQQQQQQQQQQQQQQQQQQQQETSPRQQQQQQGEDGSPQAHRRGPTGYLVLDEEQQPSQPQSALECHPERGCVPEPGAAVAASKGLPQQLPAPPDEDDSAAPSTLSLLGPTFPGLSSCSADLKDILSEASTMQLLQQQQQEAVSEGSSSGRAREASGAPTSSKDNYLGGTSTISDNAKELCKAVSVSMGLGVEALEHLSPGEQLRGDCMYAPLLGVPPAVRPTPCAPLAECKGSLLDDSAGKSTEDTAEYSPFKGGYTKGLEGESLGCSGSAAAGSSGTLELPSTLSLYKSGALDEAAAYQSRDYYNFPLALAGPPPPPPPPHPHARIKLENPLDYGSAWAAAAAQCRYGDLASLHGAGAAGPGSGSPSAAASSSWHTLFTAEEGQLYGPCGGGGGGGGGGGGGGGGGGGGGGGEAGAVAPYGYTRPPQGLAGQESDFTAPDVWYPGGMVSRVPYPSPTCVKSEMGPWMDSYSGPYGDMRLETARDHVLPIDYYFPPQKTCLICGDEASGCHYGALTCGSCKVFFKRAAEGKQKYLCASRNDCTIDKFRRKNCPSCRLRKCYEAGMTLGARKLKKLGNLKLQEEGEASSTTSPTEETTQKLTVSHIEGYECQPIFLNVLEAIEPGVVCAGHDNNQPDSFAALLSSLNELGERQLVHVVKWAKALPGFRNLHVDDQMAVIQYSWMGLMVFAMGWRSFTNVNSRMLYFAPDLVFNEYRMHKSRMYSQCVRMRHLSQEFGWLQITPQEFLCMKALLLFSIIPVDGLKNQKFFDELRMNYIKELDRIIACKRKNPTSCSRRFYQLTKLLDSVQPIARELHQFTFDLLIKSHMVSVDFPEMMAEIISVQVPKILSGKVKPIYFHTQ

Work on `CCS(=O)(=O)N[C@@H]1C[C@]2(C)O[C@]1(C)[C@@H]1C(=O)N(c3ccc(C#N)c(C(F)(F)F)c3)C(=O)[C@@H]12` yielded a clearance [1] of 6.5 mL/min/kg, a concentration at 2 h [2] of 790 nM and a bioavailability [3] of 63.9%. The half-life [4] was 2.4 h, the concentration at 2 h [5] was 4000 nM and the EC50 [6] was > 50 µM. The AUC(0-inf) [7] was 39.1 µM·h, the IC50 (Cytochrome P450 2D6) was > 40 µM and the fraction unbound [8] was 0.165. The IC50 (Cytochrome P450 2C9) was > 40 µM, the bioavailability [9] was 94.7% and the TGI (CWR22) was “inactive”. The clearance [10] was 4.5 mL/min/kg, the IC50 (Cytochrome P450 2C8) was > 40 µM and the AUC(0-inf) [11] was 102 µM·h. The AUC(0-inf) [12] was 40.5 µM·h, the Drug metabolism (Hepatocyte) was 2 pmol/min and the bioavailability [13] was 79%. It also gave a Ki (Androgen receptor) of 0.0017 µM.
